ChEMBL document CHEMBL4813926, “Auyuittuqamides A-D, Cyclic Decapeptides from Sesquicillium microsporum RKAG 186 Isolated from Frobisher Bay Sediment” (J Nat Prod, 2021)
Activity calls are given as the source filed them. Where a SMILES comes first, the peptide text is derived from it. [ ]: non-standard residue; d: D form. NMeF = CN[C@@H](Cc1ccccc1)C(=O)O; NMeT = CN[C@H](C(=O)O)[C@@H](C)O; NMeV = CN[C@H](C(=O)O)C(C)C

Key:
[1] = system: Staphylococcus aureus; assay: Antimicrobial activity against methicillin-resistant Staphylococcus aureus ATCC 33591 up to 128 uM measured after 22 hrs by CLSI protocol based microbroth dilution assay; format: functional, organism-based; details: dose microM <=128, time 22.0 hrs
In short: (§1)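 CLSI broth microdilution in 96-well format. Growth inhibition was read as absorbance at 600 nm at time zero and after 22 h incubation at 37 °C.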

[2] = system: Candida albicans; assay: Antifungal activity against Candida albicans ATCC 14035 up to 128 uM measured after 22 hrs by CLSI protocol based microbroth dilution assay; format: functional, organism-based; details: dose microM <=128, time 22.0 hrs
In short: (§2)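 96-well microbroth dilution run to CLSI standards. OD 600 nm read at time zero and at the end, after 22 h incubation at 37 °C, to give growth inhibition.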

[3] = system: Enterococcus faecium; assay: Antimicrobial activity against vancomycin-resistant Enterococcus faecium EF379 up to 128 uM measured after 22 hrs by CLSI protocol based microbroth dilution assay; format: functional, organism-based; details: dose microM <=128, time 22.0 hrs; in short: as §1
[4] = system: Pseudomonas aeruginosa; assay: Antimicrobial activity against Pseudomonas aeruginosa ATCC 14210 up to 128 uM measured after 22 hrs by CLSI protocol based microbroth dilution assay; format: functional, organism-based; details: dose microM <=128, time 22.0 hrs; in short: as §2
[5] = system: Staphylococcus warneri; assay: Antimicrobial activity against Staphylococcus warneri ATCC 17917 up to 128 uM measured after 22 hrs by CLSI protocol based microbroth dilution assay; format: functional, organism-based; details: dose microM <=128, time 22.0 hrs; in short: as §2
[6] = Cytotoxicity against ER negative human HTB26 cells assessed as reduction in cell viability measured after 24 hrs by Alamar blue assay; format: functional, cell-based; details: HTB26, 24 h
In short: (§3)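 Cells in 96-well culture plates, in triplicate. Viability taken 24 h after treatment with Alamar Blue redox dye. Fluorescence read at 560/12 nm excitation and 590 nm emission, at time zero and 4 h after dye addition.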

[7] = system: MCF7; assay: Cytotoxicity against ER positive human MCF7 cells assessed as reduction in cell viability measured after 24 hrs by Alamar blue assay; format: functional, cell-based; details: MCF7, 24 h; in short: as §3
[8] = system: Keratinocyte; assay: Cytotoxicity against human epidermal keratinocytes assessed as reduction in cell viability measured after 24 hrs by Alamar blue assay; format: cell-based; in short: as §3

CC[C@@H](C)[C@@H]1NC(=O)CNC(=O)[C@H](Cc2ccccc2)N(C)C(=O)[C@H](C(C)C)NC(=O)[C@H]([C@@H](C)O)N(C)C(=O)[C@H](CC(C)C)NC(=O)CNC(=O)[C@H](C(C)C)N(C)C(=O)[C@H](C(C)C)NC(=O)[C@H](CO)NC1=O
inactive: Activity [1] | Activity [2] | Activity [3] | Activity [4] | Activity [5]
> 10 µM: IC50 [6] | IC50 [7] | IC50 [8]

CC[C@H](C)[C@@H]1NC(=O)CNC(=O)[C@H](Cc2ccccc2)N(C)C(=O)[C@H]([C@@H](C)CC)NC(=O)[C@H]([C@@H](C)O)N(C)C(=O)[C@H](CC(C)C)NC(=O)CNC(=O)[C@H](C(C)C)N(C)C(=O)[C@H]([C@@H](C)CC)NC(=O)[C@H](CO)NC1=O (cyclo(GISI[NMeV]GL[NMeT]I[NMeF]))
> 10 µM: IC50 [6] | IC50 [7] | IC50 [8]
inactive: Activity [1] | Activity [2] | Activity [3] | Activity [4] | Activity [5]

CC[C@H](C)[C@@H]1NC(=O)CNC(=O)[C@H](Cc2ccccc2)N(C)C(=O)[C@H]([C@@H](C)CC)NC(=O)[C@H]([C@@H](C)O)N(C)C(=O)[C@H](CC(C)C)NC(=O)CNC(=O)[C@H](C(C)C)N(C)C(=O)[C@H](C(C)C)NC(=O)[C@H](CO)NC1=O (cyclo(GISV[NMeV]GL[NMeT]I[NMeF]))
inactive: Activity [1] | Activity [2] | Activity [3] | Activity [4] | Activity [5]
> 10 µM: IC50 [6] | IC50 [7] | IC50 [8]

CC(C)C[C@@H]1NC(=O)CNC(=O)[C@H](C(C)C)N(C)C(=O)[C@H](C(C)C)NC(=O)[C@H](CO)NC(=O)[C@H](C(C)C)NC(=O)CNC(=O)[C@H](Cc2ccccc2)N(C)C(=O)[C@H](C(C)C)NC(=O)[C@H]([C@@H](C)O)N(C)C1=O (cyclo(GL[NMeT]V[NMeF]GVSV[NMeV]))
> 10 µM: IC50 [6] | IC50 [7] | IC50 [8]
inactive: Activity [1] | Activity [2] | Activity [3] | Activity [4] | Activity [5]
